# Experimental data published in ChEMBL document CHEMBL1155522, “Molecular docking studies of phlorotannins from Eisenia bicyclis with BACE1 inhibitory activity” (Bioorg Med Chem Lett, 2010).
# What was measured:
# [1] = molecular target: T1, Beta-secretase 1 (Homo sapiens, UniProt P56817); test: Noncompetitive inhibition of human recombinant BACE1 after 60 mins by Dixon plot analysis
# Summary of the method: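 Inhibitor dissolved in 10% DMSO and tested at two concentrations. A Dixon plot of reciprocal enzyme velocity (1/V) against inhibitor concentration was used to assign the inhibition type and to derive the Ki of the enzyme–inhibitor complex.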
# [2] = molecular target: T1, Beta-secretase 1; test: Inhibition of human recombinant BACE1 after 60 mins by FRET assay
# Summary of the method: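 Test samples dissolved in 10% DMSO; the 50% inhibitory concentration is reported as mean ± S.E.M. of triplicate determinations.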
# T1 sequence (P56817 whole entry): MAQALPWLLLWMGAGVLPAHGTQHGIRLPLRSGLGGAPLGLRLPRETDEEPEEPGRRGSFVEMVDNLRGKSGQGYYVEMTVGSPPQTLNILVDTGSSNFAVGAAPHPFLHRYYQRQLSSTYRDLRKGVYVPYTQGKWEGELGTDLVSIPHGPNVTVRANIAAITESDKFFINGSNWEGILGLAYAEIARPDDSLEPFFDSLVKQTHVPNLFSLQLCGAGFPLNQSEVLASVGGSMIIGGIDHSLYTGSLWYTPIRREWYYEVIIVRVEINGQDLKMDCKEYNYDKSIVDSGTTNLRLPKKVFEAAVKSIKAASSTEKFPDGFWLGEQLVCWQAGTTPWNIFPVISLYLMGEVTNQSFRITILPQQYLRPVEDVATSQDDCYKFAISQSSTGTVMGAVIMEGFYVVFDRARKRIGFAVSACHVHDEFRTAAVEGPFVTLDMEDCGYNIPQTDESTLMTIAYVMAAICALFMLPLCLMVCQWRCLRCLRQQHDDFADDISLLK
Structure (SMILES),Ki [1],Activity [2],IC50 [2]
Oc1cc(O)c2oc3cc(O)c4oc5cc(O)cc(O)c5oc4c3oc2c1 [DIOXINODEHYDROECKOL],8 µM,Dose-dependent effect,5.35 µM
Oc1cc(O)cc(Oc2c(O)cc(O)c3c2Oc2c(O)cc4oc5c(Oc6cc(O)cc(O)c6)c(O)cc(O)c5c4c2O3)c1 [PHLOROFUCOFUROECKOL A],1.3 µM,Dose-dependent effect,2.13 µM
Oc1cc(O)cc(O)c1 [PHLOROGLUCINOL],,Dose-dependent effect,36.5 µM
Oc1cc(O)cc(Oc2c(O)cc(O)c3c2Oc2c(O)cc(O)cc2O3)c1 [ECKOL],13.9 µM,Dose-dependent effect,12.2 µM
Oc1cc(O)cc(Oc2c(O)cc(O)cc2Oc2c(O)cc(O)cc2O)c1 [TRIPHLOROETHOL A],12.1 µM,Dose-dependent effect,11.7 µM
Oc1cc(O)cc(Oc2c(O)cc(O)c3c2Oc2c(O)cc(Oc4c(O)cc(O)cc4O)cc2O3)c1,7.2 µM,Dose-dependent effect,8.59 µM
Oc1cc(O)cc(Oc2c(O)cc(O)c3c2Oc2c(O)cc(Oc4c(O)cc(Oc5c(O)cc(O)c6c5Oc5c(O)cc(O)cc5O6)cc4O)cc2O3)c1 [DIECKOL],1.5 µM,Dose-dependent effect,2.21 µM
O=c1c(O)c(-c2ccc(O)c(O)c2)oc2cc(O)cc(O)c12,,Dose-dependent effect,
